Experimental data taken from PMC4068216 (ACS Chemical Biology, 2014).
One block for each molecule: values may come before it.

Experiments:
[1] = system: LAT1; settings: only tested on LAT1 and LAT2; cited from earlier work
[2] = system: HT-29 colorectal adenocarcinoma cell; settings: in vitro and in vivo; cited from earlier work
[3] = system: LNCaP cells; assay: BrdU incorporation assay in LNCaP cells; assay type: cell-based, human; settings: BCH 10 mM, ESK242 and ESK246 50 μM, 22 h then BrdU 2 h
How it was run: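 LNCaP cells (2 × 10^5 per 6-well) adhered overnight, were serum-starved, then exposed to test compound, DMSO vehicle or BCH for 22 h. BrdU (150 μg/mL) was added for a further 2 h. Cells were detached, fixed and stained with APC anti-BrdU (1:50) and 7-AAD, then analysed by flow cytometry. Three separate experiments; one-way ANOVA.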

[4] = biological target: T1, LAT3 (Homo sapiens, UniProt O75387); assay: [3H]-L-leucine uptake assay in LNCaP cells; assay type: cell-based
T1 sequence (O75387 1-559): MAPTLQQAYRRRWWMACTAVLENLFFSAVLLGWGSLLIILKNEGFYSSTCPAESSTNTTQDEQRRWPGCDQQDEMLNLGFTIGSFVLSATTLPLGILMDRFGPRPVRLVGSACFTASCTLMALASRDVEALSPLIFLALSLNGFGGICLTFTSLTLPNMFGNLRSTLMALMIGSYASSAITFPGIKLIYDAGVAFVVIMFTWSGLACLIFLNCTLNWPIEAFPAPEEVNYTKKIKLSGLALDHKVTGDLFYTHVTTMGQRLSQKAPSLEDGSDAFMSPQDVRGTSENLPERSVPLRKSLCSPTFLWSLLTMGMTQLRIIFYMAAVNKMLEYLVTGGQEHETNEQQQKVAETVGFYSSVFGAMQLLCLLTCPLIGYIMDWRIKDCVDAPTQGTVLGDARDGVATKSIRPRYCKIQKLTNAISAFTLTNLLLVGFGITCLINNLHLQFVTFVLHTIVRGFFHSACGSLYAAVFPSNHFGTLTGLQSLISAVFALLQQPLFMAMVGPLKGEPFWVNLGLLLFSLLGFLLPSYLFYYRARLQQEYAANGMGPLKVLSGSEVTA
How it was run: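 Dose–response: LNCaP cells (3 × 10^4/well) took up 0.3 μCi [3H]-L-leucine (200 nM) in leucine-free RPMI with 10% dialysed FBS for 15 min at 37 °C. Screen: 10^4 cells/well in HBSS with 10% dialysed FBS and 50 mM L-glutamine, added onto preloaded fractions, n = 1 per fraction. Controls were 0.5% DMSO and 10 mM BCH. Cells were filter-harvested for scintillation counting.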

[5] = substrate: CC(C)C[C@H](N)C(=O)O; assay: [3H]-L-leucine uptake in Xenopus laevis oocytes expressing LAT3; assay type: cell-based, human; settings: other: no inhibitor, pH 7.5

Molecule: Nc1cc(COc2c(Cl)cc(C[C@H](N)C(=O)O)cc2Cl)c2oc(-c3ccccc3)nc2c1 [JPH203/KYT-0353]
selectivity, LAT1 versus LAT2 [1]: selectivity for LAT1-mediated transport | HT-29 cell growth [2]: suppression of HT-29 colorectal adenocarcinoma cell growth in vitro and in vivo

IC50 [4]: 4.06 ± 0.0011 mM | leucine uptake ([4]; high-throughput screen, positive control 10 mM, LNCaP cells): 30–40 % of control
Molecule: NC1(C(=O)O)CC2CCC1C2 (stereo not shown) [BCH, 2-aminobicyclo[2.2.1]heptane-2-carboxylic acid]
BrdU incorporation [3]: 14.7% | BrdU incorporation relative to control [3]: 51.6 % of control

B1: LAT3 (Homo sapiens) (protein)
chain: T1 sequence (O75387 1-559)
Km [5]: 6.3 ± 0.5 mM
